Results from ChEMBL document CHEMBL3393041, “Denhaminols A-H, dihydro-β-agarofurans from the endemic Australian rainforest plant Denhamia celastroides” (J Nat Prod, 2015).
pIC50: −log10 of the molar value. Values belong to the compound of their own block, whether it stands above or below them. The source made the active and inactive calls. The rule behind the calls is not given here.

Legend:
Assay type in all cases: functional, cell-based
LNCaP [1] = assay: Growth inhibition of human LNCAP cells after 72 hrs by Alamar Blue assay
In short: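 LNCaP cells in phenol-red-free RPMI-1640 with 5% FBS were seeded 4000/well for 24 h, then treated with compounds diluted from DMSO into medium (DMSO ≤0.4%). Metabolic activity was read by AlamarBlue endpoint after 72 h. IC50 was calculated at 72 h. DMSO served as negative control and doxorubicin as positive control. Triplicate points; three independent experiments.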

LNCaP [2] = assay: Antiproliferative activity against human LNCAP cells assessed as enlargement, granulation and cell burst at 10 to 100 uM by live-cell imaging method; settings: TDE = time-dependent effect
In short: (§1)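 LNCaP cells (ATCC) grown in phenol-red-free RPMI-1640 with 5% FBS at 37 °C, 5% CO2, kept in log phase. Cells seeded 4000/well for 24 h, then treated with compounds in DMSO diluted in medium (DMSO ≤0.4%). Plates imaged every 2 h for 96 h by IncuCyte live-cell imaging; growth read as confluence; morphology recorded from the images. DMSO as vehicle control.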

LNCaP [3] = assay: Antiproliferative activity against human LNCAP cells assessed as enlargement, granulation and cell burst measured every 2 hrs for 96 hrs by live-cell imaging method; in short: as §1
LNCaP [4] = assay: Antiproliferative activity against human LNCAP cells assessed as change in cell morphology at 10 to 100 uM measured up to 96 hrs by live-cell imaging method; in short: as §1
LNCaP [5] = assay: Reduction in phosphatidylcholine content in human LNCAP cells at 25 uM after 72 hrs by nile red staining based fluorescence microscopy
In short: (§2)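 LNCaP cells were seeded at 3000/well on poly-L-ornithine-coated plates in phenol-red-free RPMI-1640 with 5% FBS for 48 h, then treated for 72 h. Cells were fixed in 4% paraformaldehyde for 20 min on ice and stained 20 min at RT in PBS with 1.0 μg/mL DAPI and 0.25 μg/mL Nile Red. Mean fluorescence was measured for neutral lipids (Cy3) and phospholipids (Cy5) in ~300 cells at 10×. Analysis used one-way ANOVA with Dunnett's test. DMSO was the negative control and TOFA the positive control. Duplicate points; three independent experiments.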

LNCaP [6] = assay: Reduction in phosphatidylethanolamine content in human LNCAP cells at 25 uM after 72 hrs by nile red staining based fluorescence microscopy; in short: as §2
LNCaP [7] = assay: Reduction in phosphatidylserine content in human LNCAP cells at 25 uM after 72 hrs by nile red staining based fluorescence microscopy; in short: as §2
LNCaP [8] = assay: Reduction in sterol content in human LNCAP cells at 10 uM after 72 hrs by nile red staining based fluorescence microscopy; in short: as §2
LNCaP [9] = assay: Reduction in triglyceride content in human LNCAP cells at 10 uM after 72 hrs by nile red staining based fluorescence microscopy; in short: as §2
LNCaP [10] = assay: Reduction in fatty acid content in human LNCAP cells at 10 uM after 72 hrs by nile red staining based fluorescence microscopy; in short: as §2
LNCaP [11] = assay: Reduction in phosphatidylcholine content in human LNCAP cells at 10 uM after 72 hrs by nile red staining based fluorescence microscopy; in short: as §2
LNCaP [12] = assay: Reduction in phosphatidylethanolamine content in human LNCAP cells at 10 uM after 72 hrs by nile red staining based fluorescence microscopy; in short: as §2
LNCaP [13] = assay: Reduction in phosphatidylserine content in human LNCAP cells at 10 uM after 72 hrs by nile red staining based fluorescence microscopy; in short: as §2
LNCaP [14] = assay: Reduction in sterol content in human LNCAP cells at 60 uM after 72 hrs by nile red staining based fluorescence microscopy; in short: as §2
LNCaP [15] = assay: Reduction in triglyceride content in human LNCAP cells at 60 uM after 72 hrs by nile red staining based fluorescence microscopy; in short: as §2
LNCaP [16] = assay: Reduction in fatty acid content in human LNCAP cells at 60 uM after 72 hrs by nile red staining based fluorescence microscopy; in short: as §2
LNCaP [17] = assay: Reduction in phosphatidylcholine content in human LNCAP cells at 60 uM after 72 hrs by nile red staining based fluorescence microscopy; in short: as §2
LNCaP [18] = assay: Reduction in phosphatidylethanolamine content in human LNCAP cells at 60 uM after 72 hrs by nile red staining based fluorescence microscopy; in short: as §2
LNCaP [19] = assay: Reduction in phosphatidylserine content in human LNCAP cells at 60 uM after 72 hrs by nile red staining based fluorescence microscopy; in short: as §2

- pIC50 (LNCaP [1]): < 5.00
Structure (SMILES): CC(=O)OC[C@@]12[C@@H](OC(C)=O)CC[C@](C)(O)[C@]13OC(C)(COC(=O)c1ccccc1)[C@H](C[C@@H]2OC(=O)/C=C/c1ccccc1)[C@H]3OC(C)=O (stereo partly specified)

- pIC50 (LNCaP [1]): < 5.00
Structure (SMILES): C/C=C(\C)C(=O)OCC1(C)O[C@]23[C@H](OC(C)=O)[C@H]1[C@H](O)[C@H](OC(=O)/C=C/c1ccccc1)[C@]2(C)[C@@H](OC(=O)COC(C)=O)CC[C@]3(C)O (stereo partly specified)
- Activity (LNCaP [2]): tde
- Activity (LNCaP [3]): Dose-dependent effect
- Activity (LNCaP [4]): Active
- Activity (LNCaP [5]): Active
- Activity (LNCaP [6]): Active
- Activity (LNCaP [7]): Active

Structure (SMILES): CCCCCCCCCCCCCCOc1ccc(C(=O)O)o1
- Activity (LNCaP [8]): Active
- Activity (LNCaP [9]): Active
- Activity (LNCaP [10]): Active
- Activity (LNCaP [11]): Active
- Activity (LNCaP [12]): Active
- Activity (LNCaP [13]): Active

- pIC50 (LNCaP [1]): < 5.00
Structure (SMILES): CC(=O)OCC(=O)O[C@H]1CC[C@](C)(O)[C@]23OC(C)(COC(=O)c4ccccc4)[C@H]([C@H](O)[C@H](OC(=O)/C=C/c4ccccc4)[C@]12C)[C@H]3OC(C)=O (stereo partly specified)

- pIC50 (LNCaP [1]): < 5.00
Structure (SMILES): CC(=O)OC[C@@]12[C@@H](OC(C)=O)CC[C@](C)(O)[C@]13OC(C)(C)[C@H]([C@H](O)[C@@H]2OC(=O)/C=C/c1ccccc1)[C@H]3OC(C)=O

- pIC50 (LNCaP [1]): < 5.00
Structure (SMILES): C/C=C(\C)C(=O)OCC1(C)O[C@]23[C@H](OC(C)=O)[C@H]1C[C@H](OC(=O)/C=C/c1ccccc1)[C@]2(COC(C)=O)[C@@H](OC(=O)COC(C)=O)CC[C@]3(C)O (stereo partly specified)

- pIC50 (LNCaP [1]): < 5.00
Structure (SMILES): CC(=O)OC[C@@]12[C@@H](OC(C)=O)CC[C@](C)(O)[C@]13OC(C)(C)[C@H](C[C@@H]2OC(=O)/C=C/c1ccccc1)[C@H]3OC(C)=O
- Activity (LNCaP [14]): Active
- Activity (LNCaP [15]): Active
- Activity (LNCaP [16]): Active
- Activity (LNCaP [17]): Active
- Activity (LNCaP [18]): Active
- Activity (LNCaP [19]): Active

- pIC50 (LNCaP [1]): < 5.00
Structure (SMILES): CC(=O)OC[C@@]12[C@@H](OC(C)=O)CC[C@](C)(O)[C@]13OC(C)(COC(=O)c1ccccc1)[C@H](C[C@@H]2OC(=O)/C=C/c1ccccc1)[C@H]3O (stereo partly specified)

- pIC50 (LNCaP [1]): < 5.00
Structure (SMILES): CC(=O)OC[C@@]12[C@@H](OC(C)=O)CC[C@](C)(O)[C@]13OC(C)(C)[C@H](C[C@@H]2OC(=O)/C=C/c1ccccc1)[C@H]3O
